Data from ChEMBL document CHEMBL5724801, “EUbOPEN Chemogenomics Library - Multiplex” (2024).
“And” between values parts separate entries of the source, which are not always exact repeats. Identical values can stand only once.

System: HEK-293T
Experiment: Multiplex assay against HEK293T
Assay type: toxicity, cell-based
Conditions: human
Procedure, shortened: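 Cells stained live at seeding with Hoechst33342, BioTracker Green Microtubule Cytoskeleton Dye, MitoTracker Red and Annexin V Alexa Fluor 680 were imaged on a CQ1 microscope at 37°C and 5% CO2 after compound addition. Their classification by CellPathfinder machine-learning gating ran from Hoechst high-intensity objects versus normal cells, to healthy, pyknosed or fragmented nuclei among normal cells, to mitotic or apoptotic among pyknosed cells. Tubulin, mitochondrial-mass and membrane-permeability phenotypes are per cents of healthy-nucleus cells.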

[1] = 12 h, 1 µM, compound concentration 1 uM
[2] = 12 h, 10 µM, compound concentration 10 uM
[3] = 24 h, 1 µM, compound concentration 1 uM
[4] = 24 h, 10 µM, compound concentration 10 uM
[5] = 48 h, 1 µM, compound concentration 1 uM
[6] = 48 h, 10 µM, compound concentration 10 uM

With `O=C(O)c1cc2ccccc2c(Cc2c(O)c(C(=O)O)cc3ccccc23)c1O` [PAMOIC ACID] the “Population Apoptotic (%)” value [1] was 30% and 58%, the “Population Fragmented Nuclei (%)” value [1] was 9% and 7% and the “Population Healthy Nuclei (%)” value [1] was 77%. For the same compound, the “Population Hoechst High Intensity Objects (%)” value [1] was 7% and 6%, the “Population Membrane Permeable-Phenotype (%)” value [1] was 0% and the “Population Mitochondria Different-Phenotype (%)” value [1] was 38% and 60%. The “Population Mitotic Cells (%)” value [1] was 69% and 41%, the “Population Normal (%)” value [1] was 92% and 93% and the “Population Pyknosed Nuclei (%)” value [1] was 12% and 15%. The “Population Tubulin-Different-Phenotype (%)” value [1] was 23% and 21%, the “Total Cell Count” value [1] was 432 and 303 and the “Population Apoptotic (%)” value [2] was 34% and 52%. For the same compound, the “Population Fragmented Nuclei (%)” value [2] was 8% and 4%, the “Population Healthy Nuclei (%)” value [2] was 79% and 81% and the “Population Hoechst High Intensity Objects (%)” value [2] was 8%. For the same compound, the “Population Membrane Permeable-Phenotype (%)” value [2] was 0%, the “Population Mitochondria Different-Phenotype (%)” value [2] was 44% and 55% and the “Population Mitotic Cells (%)” value [2] was 65% and 47%. The “Population Normal (%)” value [2] was 91%, the “Population Pyknosed Nuclei (%)” value [2] was 12% and 13% and the “Population Tubulin-Different-Phenotype (%)” value [2] was 34% and 26%. For the same compound, the “Total Cell Count” value [2] was 446 and 275, the “Population Apoptotic (%)” value [3] was 29% and 40% and the “Population Fragmented Nuclei (%)” value [3] was 8% and 5%. The “Population Healthy Nuclei (%)” value [3] was 78% and 86%, the “Population Hoechst High Intensity Objects (%)” value [3] was 6% and the “Population Membrane Permeable-Phenotype (%)” value [3] was 1% and 0%. For the same compound, the “Population Mitochondria Different-Phenotype (%)” value [3] was 22% and 39%, the “Population Mitotic Cells (%)” value [3] was 70% and 59% and the “Population Normal (%)” value [3] was 93%. The “Population Pyknosed Nuclei (%)” value [3] was 12% and 7%, the “Population Tubulin-Different-Phenotype (%)” value [3] was 16% and the “Total Cell Count” value [3] was 559 and 378. The “Population Apoptotic (%)” value [4] was 29% and 41%, the “Population Fragmented Nuclei (%)” value [4] was 9% and 5% and the “Population Healthy Nuclei (%)” value [4] was 75% and 79%. For the same compound, the “Population Hoechst High Intensity Objects (%)” value [4] was 5% and 7%, the “Population Membrane Permeable-Phenotype (%)” value [4] was 0% and the “Population Mitochondria Different-Phenotype (%)” value [4] was 27% and 43%. The “Population Mitotic Cells (%)” value [4] was 70% and 58%, the “Population Normal (%)” value [4] was 94% and 92% and the “Population Pyknosed Nuclei (%)” value [4] was 14% and 15%. The “Population Tubulin-Different-Phenotype (%)” value [4] was 22% and 18%, the “Total Cell Count” value [4] was 592 and 365 and the “Population Apoptotic (%)” value [5] was 18% and 48%. The “Population Fragmented Nuclei (%)” value [5] was 11% and 8%, the “Population Healthy Nuclei (%)” value [5] was 81% and 84% and the “Population Hoechst High Intensity Objects (%)” value [5] was 2% and 7%. For the same compound, the “Population Membrane Permeable-Phenotype (%)” value [5] was 1% and 0%, the “Population Mitochondria Different-Phenotype (%)” value [5] was 13% and 27% and the “Population Mitotic Cells (%)” value [5] was 81% and 51%. The “Population Normal (%)” value [5] was 97% and 92%, the “Population Pyknosed Nuclei (%)” value [5] was 7% and 6% and the “Population Tubulin-Different-Phenotype (%)” value [5] was 10% and 11%. For the same compound, the “Total Cell Count” value [5] was 998 and 494, the “Population Apoptotic (%)” value [6] was 24% and 36% and the “Population Fragmented Nuclei (%)” value [6] was 13% and 11%. For the same compound, the “Population Healthy Nuclei (%)” value [6] was 79% and 82%, the “Population Hoechst High Intensity Objects (%)” value [6] was 3% and 7% and the “Population Membrane Permeable-Phenotype (%)” value [6] was 0%. For the same compound, the “Population Mitochondria Different-Phenotype (%)” value [6] was 18% and 27%, the “Population Mitotic Cells (%)” value [6] was 75% and 64% and the “Population Normal (%)” value [6] was 96% and 92%. For the same compound, the “Population Pyknosed Nuclei (%)” value [6] was 7% and 5%, the “Population Tubulin-Different-Phenotype (%)” value [6] was 10% and 12% and the “Total Cell Count” value [6] was 879 and 517.

With `COCCCN1CCC(NC(=O)c2cc(Cl)c(N)c3c2OCC3)CC1` [PRUCALOPRIDE] the “Population Apoptotic (%)” value [1] was 22% and 31%, the “Population Fragmented Nuclei (%)” value [1] was 10% and 4% and the “Population Healthy Nuclei (%)” value [1] was 80% and 82%. The “Population Hoechst High Intensity Objects (%)” value [1] was 8% and 7%, the “Population Membrane Permeable-Phenotype (%)” value [1] was 0% and the “Population Mitochondria Different-Phenotype (%)” value [1] was 36% and 59%. For the same compound, the “Population Mitotic Cells (%)” value [1] was 77% and 68%, the “Population Normal (%)” value [1] was 91% and 92% and the “Population Pyknosed Nuclei (%)” value [1] was 9% and 12%. For the same compound, the “Population Tubulin-Different-Phenotype (%)” value [1] was 21% and 16%, the “Total Cell Count” value [1] was 416 and 397 and the “Population Apoptotic (%)” value [2] was 37% and 56%. The “Population Fragmented Nuclei (%)” value [2] was 8% and 10%, the “Population Healthy Nuclei (%)” value [2] was 74% and 72% and the “Population Hoechst High Intensity Objects (%)” value [2] was 4% and 10%. The “Population Membrane Permeable-Phenotype (%)” value [2] was 0%, the “Population Mitochondria Different-Phenotype (%)” value [2] was 59% and 75% and the “Population Mitotic Cells (%)” value [2] was 62% and 43%. The “Population Normal (%)” value [2] was 95% and 89%, the “Population Pyknosed Nuclei (%)” value [2] was 17% and the “Population Tubulin-Different-Phenotype (%)” value [2] was 43% and 35%. The “Total Cell Count” value [2] was 421 and 261, the “Population Apoptotic (%)” value [3] was 20% and 28% and the “Population Fragmented Nuclei (%)” value [3] was 11% and 8%. The “Population Healthy Nuclei (%)” value [3] was 78% and 84%, the “Population Hoechst High Intensity Objects (%)” value [3] was 5% and 4% and the “Population Membrane Permeable-Phenotype (%)” value [3] was 1% and 0%. For the same compound, the “Population Mitochondria Different-Phenotype (%)” value [3] was 18% and 39%, the “Population Mitotic Cells (%)” value [3] was 79% and 71% and the “Population Normal (%)” value [3] was 94% and 95%. The “Population Pyknosed Nuclei (%)” value [3] was 10% and 6%, the “Population Tubulin-Different-Phenotype (%)” value [3] was 14% and 10% and the “Total Cell Count” value [3] was 590 and 546. For the same compound, the “Population Apoptotic (%)” value [4] was 28% and 50%, the “Population Fragmented Nuclei (%)” value [4] was 8% and 13% and the “Population Healthy Nuclei (%)” value [4] was 77% and 73%. For the same compound, the “Population Hoechst High Intensity Objects (%)” value [4] was 4% and 9%, the “Population Membrane Permeable-Phenotype (%)” value [4] was 0% and the “Population Mitochondria Different-Phenotype (%)” value [4] was 48% and 51%. The “Population Mitotic Cells (%)” value [4] was 71% and 50%, the “Population Normal (%)” value [4] was 95% and 90% and the “Population Pyknosed Nuclei (%)” value [4] was 13% and 12%. The “Population Tubulin-Different-Phenotype (%)” value [4] was 32% and 25%, the “Total Cell Count” value [4] was 531 and 341 and the “Population Apoptotic (%)” value [5] was 24% and 21%. The “Population Fragmented Nuclei (%)” value [5] was 15% and 11%, the “Population Healthy Nuclei (%)” value [5] was 76% and 81% and the “Population Hoechst High Intensity Objects (%)” value [5] was 2% and 1%. The “Population Membrane Permeable-Phenotype (%)” value [5] was 1% and 0%, the “Population Mitochondria Different-Phenotype (%)” value [5] was 16% and 15% and the “Population Mitotic Cells (%)” value [5] was 75% and 78%. The “Population Normal (%)” value [5] was 97% and 98%, the “Population Pyknosed Nuclei (%)” value [5] was 7% and 6% and the “Population Tubulin-Different-Phenotype (%)” value [5] was 11% and 9%. For the same compound, the “Total Cell Count” value [5] was 1001 and 832, the “Population Apoptotic (%)” value [6] was 20% and 35% and the “Population Fragmented Nuclei (%)” value [6] was 16%. The “Population Healthy Nuclei (%)” value [6] was 77% and 75%, the “Population Hoechst High Intensity Objects (%)” value [6] was 1% and 3% and the “Population Membrane Permeable-Phenotype (%)” value [6] was 1% and 0%. For the same compound, the “Population Mitochondria Different-Phenotype (%)” value [6] was 32% and 31%, the “Population Mitotic Cells (%)” value [6] was 79% and 64% and the “Population Normal (%)” value [6] was 98% and 96%. For the same compound, the “Population Pyknosed Nuclei (%)” value [6] was 6% and 7%, the “Population Tubulin-Different-Phenotype (%)” value [6] was 16% and 15% and the “Total Cell Count” value [6] was 772 and 528.

For `CCC(=O)N1CCN(c2ccc(-n3c(=O)ccc4cnc5ccc(-c6cnc7ccccc7c6)cc5c43)cc2C(F)(F)F)CC1` [TORIN1], the “Population Apoptotic (%)” value [2] was 71% and 51%, the “Population Healthy Nuclei (%)” value [2] was 76% and the “Population Hoechst High Intensity Objects (%)” value [2] was 7%. For the same compound, the “Population Membrane Permeable-Phenotype (%)” value [2] was 0%, the “Population Mitochondria Different-Phenotype (%)” value [2] was 78% and 87% and the “Population Mitotic Cells (%)” value [2] was 48%. For the same compound, the “Population Normal (%)” value [2] was 88% and 92%, the “Population Tubulin-Different-Phenotype (%)” value [2] was 37% and the “Total Cell Count” value [2] was 373 and 266. The “Population Apoptotic (%)” value [4] was 44%, the “Population Healthy Nuclei (%)” value [4] was 75% and the “Population Membrane Permeable-Phenotype (%)” value [4] was 0%. For the same compound, the “Population Mitochondria Different-Phenotype (%)” value [4] was 75% and 82%, the “Population Mitotic Cells (%)” value [4] was 46% and 55% and the “Population Normal (%)” value [4] was 86% and 77%. The “Population Tubulin-Different-Phenotype (%)” value [4] was 43% and 33%, the “Total Cell Count” value [4] was 337 and 225 and the “Population Apoptotic (%)” value [6] was 56% and 68%. For the same compound, the “Population Healthy Nuclei (%)” value [6] was 70% and 56%, the “Population Membrane Permeable-Phenotype (%)” value [6] was 0% and the “Population Mitochondria Different-Phenotype (%)” value [6] was 77% and 80%. For the same compound, the “Population Mitotic Cells (%)” value [6] was 43%, the “Population Normal (%)” value [6] was 73% and 38% and the “Population Tubulin-Different-Phenotype (%)” value [6] was 47% and 37%. The “Total Cell Count” value [6] was 292 and 235.
